The results in this text go back to PubChem BioAssay.

Calls of active or inactive are those of the source.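 Rule for the calls, unless noted: active = viability at or below 10% of carrier control in both of two separate runs; inconclusive = viability at or below 10% in only one of the two runs; inactive = the rest.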

A short description of test [1]: Her2 expression decrease, cell viability multiplex – SKBR3 breast tumor cells, AlphaScreen, ATP viability, primary screen (AID 461;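 active = Her2 level under about 52% in both replicate screens, with viability over 70% of control, limit read from the data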;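 for Her2 level: lower value means less Her2 protein in the cells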;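 for viability: percent of carrier control wells set as 100% viability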). As to conditions: SKBR3 Her2 protein level, 18-24 h, measured here: SKBR3 viability, ATP luminescence, at 10 µM.
For test [2], the target named is Receptor tyrosine-protein kinase erbB-2 (Homo sapiens) (UniProt P04626). The test is described as above. Conditions: 18-24 h, at 10 µM, stronger effect = lower value.
Test [3] can be described thus: reduced viability of SK-BR-3 breast cancer cells – cell-based, 24 h, human, pilot screen (AID 572).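 Note: compound exposure lasted between 18 and 24 h rather than exactly 24 h; 100% = carrier-treated control wells.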 Conditions: SK-BR-3 viability, CellTiter-Glo luminescence, at 10 µM, stronger effect = lower value.
Test [4] is described as follows: HUVEC growth inhibition – cell-based, human, primary screen (AID 575;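 active = viability at or below 30% in both replicate assays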;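 note: 100% = median of untreated cell wells with 0.1% DMSO on each plate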). Conditions: HUVEC proliferation, CellTiter-Glo luminescence, 72 h; at 10 µM; stronger effect = lower value. The gist of the method:
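Test system: HUVEC primary cells. Quantity: 1250 endothelial cells in each well. Dosing: single-point 10 µM, DMSO 0.1% final. Incubation: 72 h treatment at 37 °C. Measured by: CTG luminescence. Control set: DMSO cell controls and MePR drug controls. Plate: collagen-coated 384-well format.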

The nature of test [5]: H69AR cell proliferation blockers – human, duplicate replicates, primary screen (AID 580;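 active = viability at or under a set limit in both replicates, limit being median viability minus 3 SD, cut at about 48% in these data, passing the limit was not always enough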;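 note: 100% = mean luminescence of untreated wells and 0% = no signal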). As to conditions: H69AR lung tumor cells viability, ATP luminescence, 72 h; at 10 µM; stronger effect = lower value.
Test [6] is described as follows: MRP1 drug-resistance reversers in H69AR cells – cell-based, doxorubicin co-treatment, pilot screen (AID 601;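 active = viability loss from added drug above about 55%, and viability with drug at most 40%, in both replicates, limit read from the data, passing the limit was not always enough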). Conditions: CellTiter-Glo, 72 h, at 10 µM; for differential viability (reversal): stronger effect = higher value.
Test [7] in a line: yeast transport mutant growth inhibition pilot in 384-well plates, post-Golgi transport modulator project (AID 636; in the data active = inhibition above about 31%). As to conditions: absorbance 615 nm, about 18 h, stronger effect = higher value.
Test [8] can be described thus: growth suppression of yeast trafficking mutant, preliminary HTS, modulators of trafficking downstream of Golgi apparatus project, 1536-format plate, OD 615 nm (AID 637; in the data active = inhibition above about 30%). As to conditions: yeast transport mutant growth, absorbance 615 nm, 18 h; stronger effect = higher value.
Setting [9] is: H69AR cells + 2 uM doxorubicin, measured here: viability with 2 uM doxorubicin, stronger effect = lower value.
[10] abbreviates: H69AR cells, compound alone cytotoxicity.

Receptor tyrosine-protein kinase erbB-2 (Homo sapiens), sequence (P04626 whole entry, looked up): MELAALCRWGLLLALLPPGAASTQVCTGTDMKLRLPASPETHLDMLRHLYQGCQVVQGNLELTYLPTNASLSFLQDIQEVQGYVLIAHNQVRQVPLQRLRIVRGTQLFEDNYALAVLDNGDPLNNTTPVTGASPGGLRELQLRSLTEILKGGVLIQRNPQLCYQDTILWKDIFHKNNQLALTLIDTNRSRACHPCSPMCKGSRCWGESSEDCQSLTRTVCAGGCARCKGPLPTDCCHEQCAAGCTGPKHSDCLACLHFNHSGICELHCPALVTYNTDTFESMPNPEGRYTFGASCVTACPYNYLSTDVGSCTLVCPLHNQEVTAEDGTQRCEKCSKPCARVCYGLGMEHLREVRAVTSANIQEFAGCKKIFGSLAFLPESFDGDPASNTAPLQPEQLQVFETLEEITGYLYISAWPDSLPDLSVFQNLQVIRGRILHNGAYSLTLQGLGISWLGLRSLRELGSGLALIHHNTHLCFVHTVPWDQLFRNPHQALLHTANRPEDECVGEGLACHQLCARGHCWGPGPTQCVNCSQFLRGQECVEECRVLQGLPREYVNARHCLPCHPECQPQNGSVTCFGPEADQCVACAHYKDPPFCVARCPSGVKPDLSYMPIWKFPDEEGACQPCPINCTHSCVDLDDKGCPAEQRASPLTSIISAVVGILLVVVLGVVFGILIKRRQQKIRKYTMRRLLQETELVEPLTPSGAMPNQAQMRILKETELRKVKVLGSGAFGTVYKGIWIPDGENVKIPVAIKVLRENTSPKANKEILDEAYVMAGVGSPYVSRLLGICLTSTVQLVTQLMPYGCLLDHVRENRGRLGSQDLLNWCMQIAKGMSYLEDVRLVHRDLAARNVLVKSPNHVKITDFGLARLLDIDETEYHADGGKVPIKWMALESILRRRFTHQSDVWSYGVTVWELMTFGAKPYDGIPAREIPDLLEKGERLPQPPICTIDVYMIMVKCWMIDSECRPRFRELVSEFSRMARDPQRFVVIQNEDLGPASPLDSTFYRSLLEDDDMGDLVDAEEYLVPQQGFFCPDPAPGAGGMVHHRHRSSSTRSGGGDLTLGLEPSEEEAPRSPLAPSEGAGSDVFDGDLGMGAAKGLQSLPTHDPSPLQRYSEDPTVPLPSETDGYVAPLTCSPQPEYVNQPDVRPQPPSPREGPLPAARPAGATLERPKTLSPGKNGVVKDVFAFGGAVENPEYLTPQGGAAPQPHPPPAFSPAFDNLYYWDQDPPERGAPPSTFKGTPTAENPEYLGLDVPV

Take `CCSc1nc2c(c(=O)n(C)c(=O)n2C)n1Cc1ccc(Cl)cc1`: the viability in test [1] was 70.5%; in test [3], 70.5% (inactive); in test [4], 63.2% (inactive); in test [5], 83% (inactive); in test [6] (setting [9]), 87.9%; in test [6] (setting [10]), 83%. In test [2], the Her2 level is 71% (inactive). Also, the differential viability (reversal) in test [6] (H69AR cells + 2 uM doxorubicin) is -4.85% (inactive). Further, the values for the inhibition in test [7] and in test [8] were -0.92% (inactive) and 2.36% (inactive), respectively.
For the compound `O=C(NCC(c1cccnc1)N1CCN(c2ccc(F)cc2)CC1)OCc1ccccc1` (stereo not given), the viability in test [1] is 101%; in test [3] it was 101% (inactive); in test [4] it was 85% (inactive); in test [5], 91.8% (inactive); in test [6] (setting [9]), 95%; in test [6] (setting [10]), 91.8%. In test [2], the Her2 level was 66% (inactive). Besides, in test [6] (H69AR cells + 2 uM doxorubicin), the differential viability (reversal) is -3.13% (inactive). In addition, the inhibition in test [7] is -2.57% (inactive); in test [8], 32.9% (active).
Regarding `CN1CCN(c2nc3c(c(=O)[nH]c(=O)n3C)n2CCOc2ccccc2)CC1`, the viability in test [1] was 75.5%; in test [3] it was 75.5% (inactive); in test [4], 80.1% (inactive); in test [5], 92.2% (inactive); in test [6] (setting [9]), 91.5%; in test [6] (setting [10]), 92.2%. The Her2 level in test [2] was 85.5% (inactive). Moreover, the differential viability (reversal) in test [6] (H69AR cells + 2 uM doxorubicin) is 0.615% (inactive). Also, the inhibition in test [7] was -6.49% (inactive); in test [8], 2.62% (inactive).
`CN(C(=O)c1ccc(S(=O)(=O)NC2CCCC2)cc1)C1CCCCC1`: the viability in test [1] is 101%; in test [3], 101% (inactive); in test [4] it was 103% (inactive); in test [5] it was 102% (inactive); in test [6] (setting [9]), 92.3%; in test [6] (setting [10]), 102%. For the same compound, in test [2], the Her2 level is 87% (inactive). In addition, the differential viability (reversal) in test [6] (H69AR cells + 2 uM doxorubicin) was 9.82% (inactive). The inhibition in test [7] was -3.38% (inactive); in test [8], -7.54% (inactive).
On to `CC(C)CN(CC(C)C)C(=O)C12CCC(C)(C(=O)C1)C2(C)C` (stereo not given), for which the viability in test [1] is 74%; in test [3] it was 74% (inactive); in test [4] it was 110% (inactive); in test [5], 96.8% (inactive); in test [6] (setting [9]) it was 84.4%; in test [6] (setting [10]), 96.8%. Moreover, in test [2], the Her2 level was 103% (inactive). In test [6] (H69AR cells + 2 uM doxorubicin), the differential viability (reversal) was 12.3% (inactive). Besides, the inhibition in test [7] is 1.33% (inactive); in test [8], -7.62% (inactive).
Take `O=C(OCc1cccs1)c1ccccc1NS(=O)(=O)c1ccc2c(c1)OCCO2`: the viability in test [1] was 91.5%; in test [3], 91.5% (inactive); in test [4], 121% (inactive); in test [5], 102% (inactive); in test [6] (setting [9]), 86.7%; in test [6] (setting [10]) it was 102%. For the same compound, the Her2 level in test [2] was 94% (inactive). Further, in test [6] (H69AR cells + 2 uM doxorubicin), the differential viability (reversal) is 15.6% (inactive). Also, the inhibition in test [7] is -3.95% (inactive); in test [8], 5.74% (inactive).
On to `Cc1ccc(S(=O)(=O)C2(C(=O)N3CCCCCC3)CC2)cc1`, for which the viability in test [1] is 96.5%; in test [3], 96.5% (inactive); in test [4], 93.8% (inactive); in test [5], 107% (inactive); in test [6] (setting [9]), 105%; in test [6] (setting [10]), 107%. Besides, in test [2], the Her2 level was 83% (inactive). Moreover, the differential viability (reversal) in test [6] (H69AR cells + 2 uM doxorubicin) was 1.4% (inactive). The inhibition in test [7] is -2.73% (inactive); in test [8], -0.95% (inactive).
With `COc1ccccc1C(=O)N1CCCC(c2nc(-c3cc(OC)c(OC)c(OC)c3)no2)C1` (stereo not given), the viability in test [1] was 120%; in test [3] it was 120% (inactive); in test [4], 99.4% (inactive); in test [5] it was 78.8% (inactive); in test [6] (setting [9]), 55.6%; in test [6] (setting [10]), 78.8%. Besides, in test [2], the Her2 level is 90% (inactive). For the same compound, the differential viability (reversal) in test [6] (H69AR cells + 2 uM doxorubicin) was 23.2% (inactive). Moreover, the inhibition in test [7] is -6.71% (inactive); in test [8], 7.3% (inactive).
With `COc1ccccc1C(=O)NC(C)C(c1cccs1)N1CCN(C)CC1` (stereo not given), the viability was 103% in test [1]; 103% (inactive) in test [3]; 78.9% (inactive) in test [4]; 91.1% (inactive) in test [5]; 91.5% in test [6] (setting [9]); 91.1% in test [6] (setting [10]). The Her2 level in test [2] was 149% (inactive). Moreover, the differential viability (reversal) in test [6] (H69AR cells + 2 uM doxorubicin) was -0.4% (inactive). Also, the inhibition was 1.58% (inactive) in test [7] and -6.67% (inactive) in test [8].
Consider `CCN1CCN(c2nc(-c3cccnc3)nc3ccccc23)CC1`, for which the viability in test [1] was 89%; in test [3], 89% (inactive); in test [4] it was 101% (inactive); in test [5] it was 88.6% (inactive); in test [6] (setting [9]) it was 91.5%; in test [6] (setting [10]), 88.6%. Also, in test [2], the Her2 level is 94.5% (inactive). Moreover, in test [6] (H69AR cells + 2 uM doxorubicin), the differential viability (reversal) is -2.89% (inactive). The inhibition in test [7] was -3.16% (inactive); in test [8], -0.63% (inactive).
In the case of `CCOc1ccc(C2C(C(=O)OC)=CN(CCOC)C=C2C(=O)OC)cc1`, the viability in test [1] was 106%; in test [3] it was 106% (inactive); in test [4], 90% (inactive); in test [5], 97.3% (inactive); in test [6] (setting [9]) it was 99.2%; in test [6] (setting [10]), 97.3%. Further, in test [2], the Her2 level was 109% (inactive). In test [6] (H69AR cells + 2 uM doxorubicin), the differential viability (reversal) was -1.94% (inactive). Also, the inhibition in test [7] was 0.64% (inactive); in test [8], -1.33% (inactive).
In the case of `Fc1cccc(-c2cc3nc4c(c(N5CCN(c6cnccn6)CC5)n3n2)CCCC4)c1`, the viability in test [1] was 104%; in test [3] it was 104% (inactive); in test [4] it was 86.9% (inactive); in test [5], 89.2% (inactive); in test [6] (setting [9]), 83.6%; in test [6] (setting [10]) it was 89.2%. Further, the Her2 level in test [2] was 78% (inactive). For the same compound, the differential viability (reversal) in test [6] (H69AR cells + 2 uM doxorubicin) was 5.59% (inactive). Besides, the inhibition in test [7] was -5.58% (inactive); in test [8], 0.16% (inactive).
`O=C(O)CCn1c(SCc2ccccc2)nc2ccccc21`: the viability in test [1] was 116%; in test [3], 116% (inactive); in test [4], 112% (inactive); in test [5], 89.3% (inactive); in test [6] (setting [9]), 77%; in test [6] (setting [10]), 89.3%. Moreover, the Her2 level in test [2] was 107% (inactive). The differential viability (reversal) in test [6] (H69AR cells + 2 uM doxorubicin) is 12.2% (inactive). Moreover, the inhibition in test [7] was -5.73% (inactive); in test [8], 5.65% (inactive).
On to `O=C(Nc1cccc2c1CCCC2)C1CCN(c2nnnn2-c2ccccc2)CC1`, for which the viability is 92% in test [1]; 92% (inactive) in test [3]; 97.7% (inactive) in test [4]; 89.2% (inactive) in test [5]; 83.9% in test [6] (setting [9]); 89.2% in test [6] (setting [10]). Besides, in test [2], the Her2 level was 99% (inactive). Moreover, in test [6] (H69AR cells + 2 uM doxorubicin), the differential viability (reversal) was 5.29% (inactive). Further, the values for the inhibition in test [7] and in test [8] were -0.13% (inactive) and -6.45% (inactive), respectively.
Regarding `Cc1cnc(C(=O)Nc2ccc(N3CCN(C(=O)OC(C)(C)C)CC3)cc2)cn1`, the viability was 109% in test [1]; 109% (inactive) in test [3]; 100% (inactive) in test [4]; 115% (inactive) in test [5]; 99.9% in test [6] (setting [9]); 115% in test [6] (setting [10]). Moreover, in test [2], the Her2 level is 106% (inactive). Moreover, the differential viability (reversal) in test [6] (H69AR cells + 2 uM doxorubicin) was 15.1% (inactive). Moreover, the inhibition is -5.84% (inactive) in test [7] and -6.51% (inactive) in test [8].
